Activity calls are given as the source filed them. The calls are words filed in the database; no cut-off is given here.

The test system of assay [1] is Schistosoma mansoni. Kind of assay: Antischistosomal activity against Schistosoma mansoni assessed as down-regulated DNAse II protein mRNA level in schistosomula at 20 uM incubated for 48 hrs by RT-qPCR analysis. In kind it is functional, organism-based. The method in brief: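 Schistosomula (supplemented M169) or adult worms (supplemented RPMI) were treated 48 h with 20 μM GSK343 or 0.1% DMSO at 37°C, 5% CO2. qPCR normalizer genes were chosen from RNA-seq data as those with TPM >1 and a treated/control ratio of 0.9–1.1 that were not differentially expressed. Relative expression was calculated by comparative Ct; significance by t-test.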
For orientation: Quantitative PCR measures a nucleic acid by following its amplification.

The subject of assay [2] is Schistosoma mansoni. Kind of assay: Antischistosomal activity against adult female Schistosoma mansoni assessed as rupture of blisters in dorsal region at 20 uM incubated for 24 to 48 hrs by scanning electron microscopy analysis. The following applies: time 24-48 hrs. In kind it is functional, organism-based. Put shortly: (§1)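 Adult couples were taken by perfusion into supplemented RPMI, one couple per well, and adapted 2 h at 37°C, 5% CO2. They were exposed to 20 μM GSK343 or 0.1% DMSO for 24 and 48 h. Fixation used modified Karnovsky with osmium post-fix, followed by ethanol dehydration, critical-point drying, gold sputtering and scanning electron microscopy of tegument surfaces.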

Assay [3] has as its system Schistosoma mansoni. The assay can be described thus: Antischistosomal activity against Schistosoma mansoni assessed as change in size at 20 uM incubated for 24 hrs by scanning electron microscopy analysis. Type of assay: functional, organism-based. The method in brief:
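Newly transformed schistosomula were held 16 h in M169 with 2% FBS, serotonin, hypoxanthine, hydrocortisone, triiodothyronine and antibiotics at 37°C, 5% CO2, at 2,000 per well. They were then exposed to 20 μM GSK343 or 0.1% DMSO for 24 and 48 h. Fixation was modified Karnovsky (pH 7.4) with 1% osmium post-fix, then ethanol dehydration, critical-point drying, gold coating and SEM. Lengths came from three experiments, each with 20 schistosomula.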

Assay [4] has as its system Schistosoma mansoni. Kind of assay: Antischistosomal activity against adult female Schistosoma mansoni assessed as presence of peeling in dorsal region at 20 uM incubated for 24 to 48 hrs by scanning electron microscopy analysis. Type of assay: functional, organism-based. The following applies: time 24-48 hrs. Put shortly:
as §1

In assay [5] the test system is Schistosoma mansoni. Kind of assay: Cytotoxicity against juvenile Schistosoma mansoni assessed as decrease in viability at 10 to 20 uM incubated for 48 hrs by CellTiter-Glo Luminescent assay relative to control. Type of assay: functional. The following applies: dose 10-20 µM. Put shortly:
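Perfused juvenile worms cultured in supplemented RPMI (10% FBS, 37°C, 5% CO2), exposed 24 or 48 h to compound or 0.1% DMSO. Total parasite ATP read by luminescence, given as % of vehicle; three replicate experiments of 10 juveniles each, mean ± SD.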
A general note: In ATP-based viability assays light output follows the ATP content of the culture.

For the molecule `CCCc1cc(C)[nH]c(=O)c1CNC(=O)c1cc(-c2ccnc(N3CCN(C)CC3)c2)cc2c1cnn2C(C)C`, the result in the assay on Schistosoma mansoni [1], with Schistosoma mansoni [2] and in the assay with Schistosoma mansoni [4] was Active. The result in the assay with Schistosoma mansoni [3] was inactive. The Activity in the assay with Schistosoma mansoni [5] is recorded as 20%.
